Source: PubChem BioAssay (several laboratories)
proCasp7 act: procaspase-7 activators, primary screen, counter-screen for procaspase-3 activator project, biochemical, absorbance, HTS, human. Caspase-7 (Homo sapiens), P55210. recombinant procaspase-7, Ac-DEVD-pNA absorbance 405 nm; D23A/D198A/D206A triple mutant, cannot self-cleave; scale: DMSO 0, 5 µM enzyme 100. activation, % at 8.5 µM. hit rate 0.093% among 330,000. AID 463210, 2010;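 active = percent activation above the screen-wide mean plus 3 SD, cut at about 25% in these data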
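signal = Epi-absorbance of released pNA at 405 nm, two timepoints | assay system = Uncleavable procaspase-7 mutant enzyme | reagent = Ac-DEVD-pNA substrate, 400 µM as added | times = 1 h enzyme–compound preincubation and 2 h substrate reaction, both 25 °C | benchmarks = low DMSO alone, high DMSO plus 5 µM PC-7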
Neddyl block: inhibitors of cullin neddylation, primary screen, biochemical, TR-FRET, uHTS, NAE and Ubc12; NEDD8-conjugating enzyme Ubc12 (Homo sapiens) + NEDD8-activating enzyme E1 regulatory …; inhibition, % at 25 µM; hit rate 0.58% among 360,000; in the data active = inhibition above about 36%
Target sequence (P61081 whole entry, looked up): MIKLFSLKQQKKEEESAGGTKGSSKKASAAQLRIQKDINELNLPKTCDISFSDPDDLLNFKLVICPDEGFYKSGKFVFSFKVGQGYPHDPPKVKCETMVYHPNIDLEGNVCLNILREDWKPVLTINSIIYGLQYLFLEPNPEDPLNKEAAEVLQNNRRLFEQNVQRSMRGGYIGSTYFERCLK
Target sequence (Q13564 whole entry, looked up): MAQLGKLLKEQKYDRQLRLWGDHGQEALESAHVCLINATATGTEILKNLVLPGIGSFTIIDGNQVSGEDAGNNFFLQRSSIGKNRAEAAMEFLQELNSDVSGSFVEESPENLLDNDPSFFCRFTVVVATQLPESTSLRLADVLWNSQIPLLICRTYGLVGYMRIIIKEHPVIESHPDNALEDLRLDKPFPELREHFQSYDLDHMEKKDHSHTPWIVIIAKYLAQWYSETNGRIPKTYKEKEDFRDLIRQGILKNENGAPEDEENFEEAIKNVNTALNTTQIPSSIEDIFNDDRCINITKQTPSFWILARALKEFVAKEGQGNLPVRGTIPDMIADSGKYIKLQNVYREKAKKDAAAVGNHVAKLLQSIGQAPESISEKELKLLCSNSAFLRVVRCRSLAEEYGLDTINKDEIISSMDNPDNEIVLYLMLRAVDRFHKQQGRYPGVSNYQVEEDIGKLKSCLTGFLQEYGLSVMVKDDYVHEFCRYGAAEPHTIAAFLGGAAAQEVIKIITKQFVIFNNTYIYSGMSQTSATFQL
proCasp3 act: activators of human procaspase-3 D3A mutant, primary screen, biochemical, absorbance, PC-3 D3A mutant, single concentration; Caspase-3 (Homo sapiens), P42574; recombinant procaspase-3 D3A, Ac-DEVD-pNA absorbance 405 nm; hit rate 0.11% among 330,000; activation, % at 8.5 µM;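 active = activation above the mean of all tested compounds plus 3 SD, cut at about 21% in these data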;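 also: 0% = DMSO alone and 100% = DMSO wells spiked with extra 5 µM PC-3 D3A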
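Compound: 8.5 µM single point, 0.8% DMSO / Material: Autoprocessing-dead procaspase-3 D3A mutant enzyme / Timing: 1 h preincubation plus 2 h reaction at 25 °C / Medium: Zinc-free HEPES/NaCl buffer with 0.01% Triton X-100 at pH 7.4 / Technique: 405 nm absorbance of p-nitroaniline, reads at 0 and 120 min / Repeats: one well per compound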
GAA850 FXN act: FXN promoter activators, primary screen, cell-based, luciferase luminescence, HEK293 lucGAA850. hit rate 0.56% among 360,000. activation, % at 6 µM. HEK293 lucGAA850 FXN promoter luciferase reporter, 24 h; percent of 10 µM SAHA response. AID 540364, 2011;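 active = activation above the average of all compounds screened plus 3 SD, cutoff fixed separately per campaign, cut at about 7.5% in these data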;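 also: 0% = DMSO wells and 100% = 10 µM SAHA wells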
HIF activator: HIF pathway transcriptional activators, primary screen, cell-based, U2OS HRE-luciferase, luminescence; U2OS HRE-luciferase reporter; normalized: DMSO 0%, desferrioxamine 100%; activation, % at 7.5 µM (by protocol); hit rate 0.32% among 300,000; AID 1910, 2009;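 active = mean activation of at least 10% of the iron chelator positive control signal, with at least half of replicates also reaching 10%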
Calb FLC: C. albicans growth inhibition with fluconazole, primary screen, CaCi-2 strain, Alamar Blue fluorescence. C. albicans CaCi-2 + fluconazole, 48 h. growth inhibition, % (no concentration beside the values). hit rate 0.57% among 300,000. AID 1979, 2009;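 active = growth inhibition above about 58% in most replicates, limit read from the data, passing the limit was not always enough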;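 also: all wells also contain fluconazole at 8 µg/ml as a sub-toxic cotreatment; 0% = median of DMSO wells and 100% = median of geldanamycin control wells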
Neddyl inh conf: blockade of NEDD8 conjugation to cullin – biochemical, TR-FRET, single concentration, confirmation; TR-FRET cullin neddylation biochemical assay; shares compounds with Neddyl block; calls only at 25 µM; hit rate 13% among 1,800; AID 652217, 2013; in the data active = inhibition above about 40%;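 also: neddylation substrate is the cullin 1 ring ligase complex with SKP2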
The depositor's hits bear a star; i = inactive; . = not tested or not shown; + = active, no number. An excerpt weighted towards active compounds, which were near 1.9% of everything screened.

SMILES | proCasp7 act | Neddyl block | proCasp3 act | GAA850 FXN act | HIF activator | Calb FLC | Neddyl inh conf
Cc1ccc(-n2[nH]c(C)c(/C=N/NC(=O)c3ccc([N+](=O)[O-])cc3)c2=O)c(C)c1 | 4 | -36 | -3 | 2 | 0 | 103* | .
COc1ccc(C(C)C)cc1-c1cccc2nncn12 | . | 45* | . | 2 | . | . | i
Cc1cc(/C=N/NC(=O)C(O)(c2ccccc2)c2ccccc2)c(C)n1-c1cccc(C(=O)O)c1 | 4 | 22 | -2 | 0 | 0 | 5 | .
O=C(c1ccccc1)N1CCN(c2ccc(N3CCOCC3)nn2)CC1 | 5 | 63* | 4 | 2 | -1 | -9 | .
O=C(NC1CCCC1)c1sc(=S)n2c1[nH]c(=O)c1ccccc12 | -4 | -9 | 2 | 1 | 0 | 20 | .
CC(=O)Oc1ccc2nc(/C=C/c3ccc(C=O)cc3)oc(=O)c2c1 | -6 | 18 | 5 | 0 | 0 | -8 | .
Cc1ccc2c(c1)c(C)cc[n+]2Cc1ccccc1 | 6 | -4 | -4 | -3 | 0 | -16 | .
CC(C)c1ccc(S(=O)(=O)c2n[nH]n3c2nc(=O)c2ccccc23)cc1 | 10 | 50* | 7 | -1 | 0 | 47 | i
COc1ccc(CNC(=O)C2CCC(=O)N(C3CCCCCC3)C2)c(OC)c1 (stereo not drawn) | . | 1 | . | -1 | . | . | .
COC(=O)c1[nH]c2cc(C)ccc2c1NC(=O)CN1CCc2cc(OC)c(OC)cc2C1 | 11 | 19 | 0 | 1 | 0 | 100* | .
CC(NC(=O)COC(=O)Cc1cccs1)c1ccc(F)cc1 (stereo not drawn) | . | 7 | . | 1 | . | . | .
CN(C(=O)c1cccc(NC(=O)Cc2ccc(NC(=O)C3CCN(S(=O)(=O)c4cccc([N+](=O)[O-])c4)CC3)cc2)c1)C1CCCCC1 | . | -8 | . | 0 | . | . | .
COc1ccc(-c2cc(C(F)(F)F)nc(SCC(=O)N3CCOCC3)n2)cc1OC | 4 | 43* | -7 | 2 | 0 | 5 | i
Cc1c(-c2ccc(Cl)cc2)oc(=O)c2c(N)n(-c3ccccc3)nc12 | 5 | -83 | 4 | -1 | 0 | -4 | .
CC(=O)Nc1ccc(NC(=O)c2cc(-c3ccc(C)cc3O)n[nH]2)cc1 | 8 | 78* | 0 | -1 | 0 | -2 | +
COc1ccc(S(=O)(=O)N2CCCCC2c2cc(C(=O)Nc3ccc(OC)cc3C)no2)cc1 (stereo not drawn) | . | -2 | . | -1 | . | . | .
CCOCCn1c2ccccc2c2nc3ccccc3nc21 | -13 | 41* | -10 | 3 | 0 | 8 | i
CC(O)c1cccc(-c2ccc(CN3C[C@]4(CO)O[C@@H](CO)C[C@@H]4S3(=O)=O)cc2)c1 (stereo partly drawn) | -6 | 1 | -6 | 0 | . | . | .
COC(=O)c1ccccc1NC(=O)N1CCCC1 | 6 | 46* | -3 | -3 | 0 | 0 | i
CCOCc1cnc(C)nc1NCC(=O)c1c(C)n(C)c2ccc(OC)cc12 | . | 5 | . | 1 | 0 | -12 | .
Cc1ccc(C2NC(=O)c3c(sc4c3CCN(C)C4)N2)o1 (stereo not drawn) | -2 | 43* | -6 | -1 | 1 | 2 | i
COc1cc(O)cc(/C=C/c2ccccc2)c1 | . | 41* | . | 2 | . | . | +
Cc1ccn2cc(-c3cccc(NC(=O)C(C)C)c3)nc2c1 | 0 | . | 16 | 4 | 1 | -9 | .
CCOC(=O)CC1C(=O)NCCN1C(=S)NC(=O)c1ccc(C)c(Br)c1 (stereo not drawn) | . | 1 | . | 1 | . | . | .
CCOC(=O)C1=C(C)NC(C)=C(C(=O)OCC)C1/C=C/c1ccccc1 | 12 | . | 11 | 6 | 0 | 12 | .
SMILES | proCasp7 act | Neddyl block | proCasp3 act | GAA850 FXN act | HIF activator | Calb FLC | Neddyl inh conf
Cc1cc(C)cc(NS(=O)(=O)CCCS(=O)(=O)Nc2cc(C)cc(C)c2)c1 | . | -5 | . | -1 | . | . | .
CCC1C(=O)n2nc(-c3ccccc3)cc2N=C1C (stereo not drawn) | 1 | 49* | 0 | -1 | 1 | 6 | i
CCOC(=O)[C@]12CCCC=C1N(Cc1ccc(Cl)cc1Cl)C(=O)[C@H](CC(=O)NCC1CCCCC1)C2 | . | -2 | . | . | . | . | .
CCCCCCCCCC1(CC(=O)OCC)SCCN1C(N)=O (stereo not drawn) | . | 1 | . | 1 | . | . | .
Cc1cc(=O)n2[nH]c(SCc3ccccc3Cl)nc2n1 | 7 | 6 | 0 | 2 | 0 | 6 | .
CCOC(=O)c1c(NC(=O)COC(=O)c2nccnc2N)sc(C(=O)N(C)C)c1C | 5 | 45* | 10 | 1 | 0 | 2 | i
COC(=O)C1=CN(c2ccc3c(c2)OCO3)C(N)=C(C#N)C1c1ccccc1 (stereo not drawn) | . | 14 | . | . | . | . | .
NNC(=O)c1cc2c(N3CCC(Cc4ccccc4)CC3)ncnc2s1 | -4 | 1 | 0 | 1 | -2 | -5 | .
CNC[C@@H](CC1CCCCC1)NC[C@H](CC(C)C)NCCc1cccc(C(F)(F)F)c1 | -11 | -14 | 2 | -2 | -5 | 88* | .
Cc1cccc(NC(=O)c2cc(NC(=O)C3CCCCC3C(=O)O)ccc2N2CCCCC2)c1 (stereo not drawn) | -1 | . | -4 | 7 | . | . | .
CCOCCN1CCN(c2c(C)c(C)nc3cc(-c4cc(OC)cc(OC)c4)nn23)CC1 | -2 | 45* | 3 | -1 | . | 7 | i
CCN1C(=O)CCN(C2CCCC2)c2nc(Nc3ccc(C(=O)NC4CCN(C)CC4)cc3OC)ncc21 | . | 31* | . | -6 | . | . | i
CN(C)CCCNC(=O)C[C@H]1C[C@H](C(=O)N2CCCCC2)[C@@]2(C)c3[nH]c4cc(-c5ccco5)ccc4c3CCN2C1=O | 0 | 48* | 4 | 1 | . | . | i
O=C1Nc2ccc(S(=O)(=O)N3CCCC3)c3cccc1c23 | -3 | 40* | 5 | 3 | 0 | -16 | i
O=C(CC(=O)Nc1ccc(Cl)cc1)N/N=C\c1cccc(F)c1 | 4 | -1 | -3 | 1 | -1 | 15 | .
Cc1cc(F)ccc1S(=O)(=O)Nc1ccccc1C(=O)NCc1ccccn1 | 1 | 45* | 4 | -1 | -1 | 56 | i
